Source: PubChem BioAssay
LMPTP inh – LMPTP (human) inhibition | recombinant LMPTP-A, OMFP fluorogenic substrate, fluorescence intensity | P24666 | hit rate 0.22% among 360,000 | inhibition, % at 20 µM;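 active = compounds that cut the enzyme signal by at least half of the control window in the single-dose screen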;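 also: plate controls were DMSO wells with enzyme plus substrate for no effect and substrate without enzyme for full effect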
Target sequence (P24666 whole entry, looked up): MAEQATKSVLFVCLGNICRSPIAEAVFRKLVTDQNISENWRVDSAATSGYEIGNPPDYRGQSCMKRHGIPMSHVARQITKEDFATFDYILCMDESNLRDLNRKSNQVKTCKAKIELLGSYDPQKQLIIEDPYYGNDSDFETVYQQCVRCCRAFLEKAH
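Assay system: LMPTP-A phosphatase enzyme | Input: 0.625 nM enzyme | Also added: Fluorogenic phosphatase substrate OMFP at 400 µM final | Compound dosing: One test concentration per compound, 20 µM, with 3% DMSO overall | Schedule: 50 min enzyme reaction at room temperature, protected from light | Signal: Fluorescence intensity | Benchmarks: no-enzyme and uninhibited controls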
DNMT1 inh – inhibitors of human DNMT1 | P26358 | DNMT1 molecular beacon, Hinp1I cleavage, fluorescence | inhibition (reported as % activation of signal), % at 10 µM | hit rate 0.83% among 360,000 | AID 588458; in the data active = inhibition above about 50%
SUMO1 PPI mod – modulators of human SUMO1-mediated protein-protein interactions. P63165. SUMO1 binding to a labelled peptide, TR-FRET, 1 h. inhibition, % at 20 µM. hit rate 0.33% among 360,000. AID 602429; in the data active = inhibition above about 37%
Target sequence (P63165 whole entry, looked up): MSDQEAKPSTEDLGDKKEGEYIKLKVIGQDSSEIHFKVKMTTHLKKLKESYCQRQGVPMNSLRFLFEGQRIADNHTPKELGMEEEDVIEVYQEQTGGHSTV
Scp1 inh – inhibitors of human Scp-1 phosphatase. Q9GZU7. inhibition, % at 20 µM. AID 493091. hit rate 0.88% among 340,000. Recombinant Scp1, phosphopeptide, malachite green phosphate absorbance;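 active = inhibition above about 50% at 20 µM, limit read from the data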;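 also: plate controls were DMSO wells with enzyme for no effect and wells lacking enzyme for full effect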
Target sequence (Q9GZU7 76-261 limits assumed): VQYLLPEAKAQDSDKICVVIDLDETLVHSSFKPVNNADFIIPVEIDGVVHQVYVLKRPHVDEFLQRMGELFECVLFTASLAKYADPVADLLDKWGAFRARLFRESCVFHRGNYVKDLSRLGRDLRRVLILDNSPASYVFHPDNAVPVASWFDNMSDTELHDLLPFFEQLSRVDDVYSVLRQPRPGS
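Incubation: 45 min enzyme reaction at room temperature / System: truncated SCP-1 phosphatase (76-261aa) / Reagent: Phospho 17-mer peptide substrate / Buffer or medium: Acidic Tris acetate buffer with magnesium and detergent / Signal: absorbance at 630 nm / Doses: one concentration, 20 µM, with 1.0% DMSO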
STEP inh – inhibitors of human striatal-enriched phosphatase STEP; hit rate 0.25% among 360,000; P54829; inhibition, % at 20 µM; AID 588621; recombinant STEP, OMFP fluorogenic substrate, fluorescence;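 active = inhibition at 20 µM, scaled per plate between control wells, above about 37%, limit read from the data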;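 also: 0% = DMSO with enzyme and substrate and 100% = substrate only without enzyme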
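Assay system: isolated STEP enzyme / Timing: 20 min at room temperature, dark / Doses: 20 µM, 1% DMSO / Technique: fluorescence intensity, excitation 480 nm, emission 540 nm / Reagent: fluorogenic phosphatase substrate OMFP at 25 µM final / Measure: percent inhibition scaled to no-enzyme and uninhibited-enzyme controls, plate-pattern corrected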
DNMT1 interf DR – counter-screen for DNMT1 inhibitors: spectral interference, dose response. shares compounds with DNMT1 inh. molecular beacon fluorescence. IC50, µM. 200 tested, under 10 active; call rule not given here
DNMT1 confirm – DNMT1 inhibition confirmation, single concentration; shares compounds with DNMT1 inh; DNMT1 molecular beacon HinP1I cleavage, fluorescence; inhibition, % at 10 µM; hit rate 8% among 2,300; AID 602385;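 active = average inhibition of at least 30% in the single-concentration confirmation test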
DNMT1 interf – shows spectral interference in the DNMT1 beacon assay | shares compounds with DNMT1 inh | DNMT1 molecular beacon spectral interference counterscreen, fluorescence 485/520 | activation (fluorescence interference), % at 10 µM | hit rate 1% among 2,300;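 active = activation of at least 30% at 10 µM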;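 also: DNMT1 catalytic domain with a HinP1I cleavage step and a FAM/dabcyl DNA beacon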
Active calls of the source: *; nt = no result given. Most compounds without a hit are left out; they make up all but 1.7% or so of the library.

SMILES	LMPTP inh	DNMT1 inh	SUMO1 PPI mod	Scp1 inh	STEP inh	DNMT1 confirm	DNMT1 interf	others
O=C(COC(=O)c1cc(=O)[nH]c2ccccc12)NC1CCCCCCC1	0	2	-10	-5	7	nt	nt
C=CCn1c(SCC(=O)N(C(C)CC)C2CCS(=O)(=O)C2)nc2ccccc2c1=O (centres undefined)	-1	1	1	-2	-3	nt	nt
Cc1cc(NS(=O)(=O)c2ccc(NC(=O)Cc3cccs3)cc2)no1	2	5	2	-6	-2	nt	nt
Nc1cc(S(=O)(=O)O)cc([N+](=O)[O-])c1O	1	66*	-3	34	18	72*	-5	DNMT1 interf DR=>99
c1ccc2c(Nc3nc(-c4ccncc4)nc4ccccc34)cccc2c1	2	-10	5	-2	-2	nt	nt
NS(=O)(=O)c1ccc(CCNc2nc3c(-c4cccc(F)c4)nnn3c3ccccc23)cc1	27	72*	-5	-14	5	7	-2
Cn1c2ccccc2c(=O)c2c(=O)n(Cc3ccccc3)c(-c3ccc(F)cc3)nc21	1	63*	-8	0	1	0	0
COc1ccc(-n2c(C)cc(/C=C3\C(=O)NN(c4ccccc4)C3=O)c2C)cc1	2	-13	-17	-6	-1	nt	nt
Cc1c(Br)c([N+](=O)[O-])nn1CC(=O)NCc1ccccc1	-1	1	-24	-11	9	nt	nt
CN1C=Nc2c(ncn2C2CCC(CO)O2)C1O (centres undefined)	0	nt	-4	nt	nt	nt	nt
N/C(CSc1ccc(Cl)cc1)=N\S(=O)(=O)c1ccc(Cl)cc1	1	73*	4	-13	-3	6	3
CCc1nnc(NC(=O)CSc2nc(-c3ccccc3)cc(-c3ccc(F)cc3)c2C#N)s1	2	52*	-13	7	3	0	1
COC(=O)[C@@]1(C)CC[C@]2(C)CC[C@@]3(C)C(=CC(=O)C4[C@@]5(C)CC[C@H](O)C(C)(C)[C@@H]5CC[C@]43C)[C@H]2C1 (some centres undefined)	1	53*	-5	0	0	-1	2
COc1ccc(OCc2nnc(SC(C)C(=O)Nc3ccc(N4CCOCC4)cc3)n2C)cc1 (centres undefined)	0	-1	2	-3	-1	nt	nt
C(=C\c1ccccc1)/CN1CCN(C(c2ccnc3ccccc23)c2nnnn2C2CCCC2)CC1 (centres undefined)	-1	-5	-14	nt	3	nt	nt
O=C(/C=C/c1ccco1)NCC(=O)N/N=C/c1ccc(Cl)cc1	-1	1	-14	1	0	nt	nt
Cc1cc2cc(CNC(=O)Nc3ccccc3)ccc2n1C	6	54*	-6	3	3	2	5
O=C(N/N=C/c1ccc(Br)cc1)c1ccc(NC(=O)c2ccccc2)cc1	21	74*	11	16	9	-1	-6
C[n+]1cccc2c(Br)ccc([O-])c21	53*	84*	49*	-15	17	-1	2
COc1ccc(NS(=O)(=O)c2ccc(C)c(NC(=O)CN3C(=O)NC4(CCCC4)C3=O)c2)cc1	-3	-133	-130	-7	0	nt	nt
O=C(O)CC(NCc1ccco1)C(=O)OCCc1ccccc1 (centres undefined)	-3	2	0	7	-2	nt	nt
CCN(CC)C(=O)C1=C(C)N(Cc2ccccc2)C(=O)C(CC(=O)NCc2cccs2)C1 (centres undefined)	-2	2	-6	nt	-1	nt	nt
Cc1cc(Br)cn2c(Cc3ccccc3)c(-c3ccccc3)nc12	2	6	-11	nt	0	nt	nt
Cc1ccc(S(=O)(=O)N(C)C)cc1NC(=O)Nc1ccccc1	0	3	-1	-13	1	nt	nt
Nc1nc(-c2ccco2)cs1	0	-4	10	-6	0	nt	nt
SMILES	LMPTP inh	DNMT1 inh	SUMO1 PPI mod	Scp1 inh	STEP inh	DNMT1 confirm	DNMT1 interf	others
Cc1ccsc1C1NC(=O)c2ccccc2N1 (centres undefined)	-1	1	3	-12	-2	nt	nt
COc1ccccc1CCc1nnc(N)s1	-2	81*	5	1	3	1	2
Cc1noc(C)c1C(=O)Nc1cccc(S(=O)(=O)N2CCOCC2)c1	0	5	2	-8	-2	nt	nt
Cc1ccc(C)c(S(=O)(=O)/N=C2\C=C(NS(=O)(=O)c3ccccc3)C(=O)c3ccccc32)c1	2	-12	9	-2	-2	nt	nt
COc1ccc(/C=N/Nc2cc(N(C)C)nc(N(C)C)n2)cc1	6	51*	-6	-2	5	-3	-11
CN1CCc2c(sc3nc(NCCO)n(-c4cccc(Cl)c4)c(=O)c23)C1	2	1	9	-7	-1	nt	nt
O=S(=O)(Nc1ccc(-c2ccc(N3CCOCC3)nn2)cc1)c1ccc(Cl)c(Cl)c1	3	83*	-12	-1	4	5	5
Cc1ccc2nc(Nc3ccc4[nH]c(=O)[nH]c4c3)c(-n3nc(C)cc3C)nc2c1	4	51*	-4	-1	1	3	2
O=C(C[C@H]1C/C=C\C[C@@H](Cc2ccc(F)cc2)C(=O)O[C@@H](c2ccccc2)CNC1=O)N[C@@H](CO)Cc1ccccc1	0	37	6	-2	0	nt	nt
Cc1ccc(NCC(=O)N/N=C\c2cccc(O)c2)cc1	0	58*	1	-3	-4	0	4
O=c1[nH]n2c(=O)c3c([nH]c2c1N=Nc1cccc(C(F)(F)F)c1)CCCC3	2	5	15	0	8	nt	nt
Cc1ccc(-n2nc3c4c(cccc4c2=O)-c2ccccc2-3)cc1	4	52*	-6	-5	2	2	0
Clc1cccc(-c2nc(NCc3cccnc3)c3ccccc3n2)c1	42	-10	10	-4	-1	nt	nt
CCN1C(=O)[C@H]2[C@@H](c3ccc(-c4cccc(Cl)c4)c(OC)c3)N[C@@](Cc3ccccc3)(C(=O)OC)[C@H]2C1=O	4	112*	-10	-6	1	0	6
Cc1cc(C)c2c(N)c3ccccc3nc2n1	10	67*	-25	-7	1	26	4
COc1ccc(NC(=O)c2cc(-c3ccco3)nc3ccccc23)cn1	14	49	-5	67*	4	2	0
CCOC(=O)C(=O)N(C)c1c(CC)nc2c(OCc3ccccc3)cccn12	-2	-1	0	nt	0	nt	nt
COc1ccc2[nH]c(C)c(-c3csc(N)n3)c2c1	-1	82*	6	-1	2	2	9
